pIC50: −log10 of the molar value. Calls of active or inactive are those of the source. The rule behind the calls is not given here.
What was measured:
[1] = target: Fibroblast growth factor receptor 1 (Homo sapiens) (UniProt P11362); assay: Inhibition of N-terminal GST-tagged human FGFR1 cytoplasmic domain (398 to 822 residues) expressed in baculovirus expression system at […] using FAM-labeled peptide as substrate after 10 mins by mobility shift assay relative to control
Outline: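 Caliper mobility-shift kinase assay. Kinase in kinase base buffer was preincubated with compound for 10 min at room temperature. FAM-labelled peptide and ATP at Km were then added, and the reaction ran at 28 °C until quenched with buffer. Screening concentration was 1 µM. Percent inhibition = (max − conversion)/(max − min) × 100, with DMSO as max and a low control as min.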

[2] = test system: A-431; assay: Antiproliferative activity against human A431 cells after 72 hrs by MTT assay; assay type: functional, cell-based; settings: A-431, 72 h
Outline: (§1)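 Cells seeded at 3000/well in growth medium with 10% FBS and left overnight. Treated in triplicate for 72 h at nine concentrations (0.458 to 30,000 nM), with DMSO-only controls. MTT (5 mg/mL) added for the last 4 h, formazan dissolved in DMSO, absorbance read at 490 nm. IC50 from non-linear sigmoidal dose-response fit.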

[3] = test system: PC-9; assay: Antiproliferative activity against human PC9 cells after 72 hrs by MTT assay; assay type: functional, cell-based; settings: PC-9, 72 h; outline: as §1
[4] = test system: HCC827; assay: Antiproliferative activity against human HCC827 cells after 72 hrs by MTT assay; assay type: functional, cell-based; settings: HCC827, 72 h; outline: as §1
[5] = test system: BEAS-2B; assay: Cytotoxicity against human BEAS2B cells after 72 hrs by MTT assay; assay type: cell-based; outline: as §1
[6] = target: Epidermal growth factor receptor (Homo sapiens, UniProt P00533, DEL747/DEL747-750); assay: Inhibition of N-terminal GST-tagged human EGFR del 747-750 mutant cytoplasmic domain expressed in baculovirus expression system using FAM-labeled peptide as substrate after 10 mins by mobility shift assay
Epidermal growth factor receptor (Homo sapiens, UniProt P00533, DEL747/DEL747-750), sequence (P00533 with tags, fused parts or gaps DEL747/DEL747-750 limits assumed): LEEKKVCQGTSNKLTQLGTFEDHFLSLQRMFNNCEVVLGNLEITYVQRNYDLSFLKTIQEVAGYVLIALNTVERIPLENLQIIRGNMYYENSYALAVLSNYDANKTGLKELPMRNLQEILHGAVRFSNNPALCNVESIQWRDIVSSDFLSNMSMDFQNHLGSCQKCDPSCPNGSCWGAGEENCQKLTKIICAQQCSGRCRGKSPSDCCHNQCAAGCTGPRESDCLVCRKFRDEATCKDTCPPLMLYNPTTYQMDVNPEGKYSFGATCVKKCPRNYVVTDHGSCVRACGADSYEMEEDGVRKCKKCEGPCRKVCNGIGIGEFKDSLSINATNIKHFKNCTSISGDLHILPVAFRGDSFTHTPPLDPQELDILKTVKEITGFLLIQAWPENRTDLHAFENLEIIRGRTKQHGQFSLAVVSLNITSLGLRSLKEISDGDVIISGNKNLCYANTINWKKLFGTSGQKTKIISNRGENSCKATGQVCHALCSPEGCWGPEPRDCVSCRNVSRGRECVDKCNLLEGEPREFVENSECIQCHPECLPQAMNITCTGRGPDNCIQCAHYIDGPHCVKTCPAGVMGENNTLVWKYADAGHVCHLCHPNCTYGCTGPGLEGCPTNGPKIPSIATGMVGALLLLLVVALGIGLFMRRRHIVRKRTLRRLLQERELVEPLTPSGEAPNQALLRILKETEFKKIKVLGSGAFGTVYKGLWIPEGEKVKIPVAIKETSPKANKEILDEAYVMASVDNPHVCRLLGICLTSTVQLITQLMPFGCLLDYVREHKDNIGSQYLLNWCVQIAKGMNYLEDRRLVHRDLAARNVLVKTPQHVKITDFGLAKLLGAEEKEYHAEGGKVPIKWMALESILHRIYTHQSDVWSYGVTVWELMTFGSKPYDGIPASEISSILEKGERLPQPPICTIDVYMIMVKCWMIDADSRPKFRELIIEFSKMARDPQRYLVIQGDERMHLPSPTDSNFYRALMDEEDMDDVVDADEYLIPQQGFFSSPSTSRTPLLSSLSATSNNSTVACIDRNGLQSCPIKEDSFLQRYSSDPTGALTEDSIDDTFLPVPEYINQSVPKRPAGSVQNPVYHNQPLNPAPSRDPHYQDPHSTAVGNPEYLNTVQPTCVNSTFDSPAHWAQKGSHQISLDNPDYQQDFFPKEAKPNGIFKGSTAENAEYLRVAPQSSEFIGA

[7] = target: T1, Epidermal growth factor receptor (Homo sapiens, UniProt P00533); assay: Inhibition of N-terminal GST-tagged wild type human EGFR cytoplasmic domain (669 to 1210 residues) expressed in baculovirus expression system using FAM-labeled peptide as substrate after 10 mins by mobility shift assay
T1 sequence (P00533 whole entry, the tested form may be a part): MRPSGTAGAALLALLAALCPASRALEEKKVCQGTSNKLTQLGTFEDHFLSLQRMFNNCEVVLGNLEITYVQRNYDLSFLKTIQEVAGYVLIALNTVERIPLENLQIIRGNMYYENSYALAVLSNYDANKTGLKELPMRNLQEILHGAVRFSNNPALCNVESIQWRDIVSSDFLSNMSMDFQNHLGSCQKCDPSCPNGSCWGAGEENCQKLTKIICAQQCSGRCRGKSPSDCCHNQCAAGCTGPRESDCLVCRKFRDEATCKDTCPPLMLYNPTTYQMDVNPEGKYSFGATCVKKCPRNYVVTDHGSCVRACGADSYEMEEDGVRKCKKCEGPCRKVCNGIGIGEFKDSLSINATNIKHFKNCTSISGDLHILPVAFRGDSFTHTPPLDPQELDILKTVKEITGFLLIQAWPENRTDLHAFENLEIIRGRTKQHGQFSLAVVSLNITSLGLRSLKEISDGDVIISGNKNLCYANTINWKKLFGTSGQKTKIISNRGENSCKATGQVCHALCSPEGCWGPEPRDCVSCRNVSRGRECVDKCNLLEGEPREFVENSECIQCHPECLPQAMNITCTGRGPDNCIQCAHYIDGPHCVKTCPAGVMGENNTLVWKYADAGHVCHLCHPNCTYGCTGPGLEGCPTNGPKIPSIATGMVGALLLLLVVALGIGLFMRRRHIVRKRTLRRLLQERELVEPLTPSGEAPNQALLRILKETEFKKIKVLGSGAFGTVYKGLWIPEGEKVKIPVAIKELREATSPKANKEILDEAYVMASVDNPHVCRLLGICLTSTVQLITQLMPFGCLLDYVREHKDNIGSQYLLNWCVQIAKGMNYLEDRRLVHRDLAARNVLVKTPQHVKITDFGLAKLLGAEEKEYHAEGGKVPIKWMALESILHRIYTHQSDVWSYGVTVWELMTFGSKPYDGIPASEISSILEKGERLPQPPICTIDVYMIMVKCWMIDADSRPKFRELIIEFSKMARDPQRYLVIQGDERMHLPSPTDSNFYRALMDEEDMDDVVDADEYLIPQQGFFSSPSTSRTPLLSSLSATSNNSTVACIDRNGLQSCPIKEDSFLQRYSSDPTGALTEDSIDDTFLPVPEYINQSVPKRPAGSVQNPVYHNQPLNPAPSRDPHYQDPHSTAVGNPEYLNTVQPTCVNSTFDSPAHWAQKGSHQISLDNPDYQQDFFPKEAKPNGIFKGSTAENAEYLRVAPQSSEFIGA

[8] = test system: NCI-H1975; assay: Induction of apoptosis in human NCI-H1975 cells assessed as early apoptotic cells at 250 nM after 48 hrs by Annexin V-FITC/PI staining based flow cytometry (reference value: 2.07%); assay type: functional
[9] = test system: NCI-H1975; assay: Induction of apoptosis in human NCI-H1975 cells assessed as early apoptotic cells at 1000 nM after 48 hrs by Annexin V-FITC/PI staining based flow cytometry (reference value: 2.07%); assay type: functional
[10] = test system: HCC827; assay: Induction of apoptosis in human HCC827 cells assessed as necrotic cells at 1000 nM after 48 hrs by Annexin V-FITC/PI staining based flow cytometry (reference value: 1.41%); assay type: functional
[11] = test system: Mus musculus; assay: In vivo inhibition of ERK1/2 phosphorylation in tumor of BALB/C nude mouse xenografted with human PC9 cells at 15 to 30 mg/kg, ip qd administered for 19 days by immunoblot method; assay type: functional, organism-based
[12] = test system: NCI-H3255; assay: Induction of apoptosis in human H3255 cells assessed as viable cells after 48 hrs by Annexin V-FITC/PI staining based flow cytometry; assay type: functional, cell-based
[13] = test system: NCI-H1975; assay: Induction of apoptosis in human NCI-H1975 cells assessed as late apoptotic cells at 250 nM after 48 hrs by Annexin V-FITC/PI staining based flow cytometry (reference value: 1.91%); assay type: functional
[14] = target: T1, Epidermal growth factor receptor; assay: Inhibition of EGF-induced EGFR autophosphorylation at Y1068 residues in human H1975 cells by Western blot method; assay type: cell-based
Outline: (§2)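 Cell lysates prepared in protein lysis buffer and cleared at 12,000 g for 10 min at 4 °C. 50 μg protein per lane was run on a gel, transferred to PVDF and immunoblotted, with GAPDH as the loading control.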

[15] = test system: HCC827; assay: Induction of apoptosis in human HCC827 cells assessed as necrotic cells at 250 nM after 48 hrs by Annexin V-FITC/PI staining based flow cytometry (reference value: 1.41%); assay type: functional
[16] = target: T1, Epidermal growth factor receptor; assay: Inhibition of EGFR in human A431 cells assessed as decrease in EGF-induced ERK1/2 phosphorylation by Western blot method; assay type: cell-based; outline: as §2
[17] = test system: HCC827; assay: Induction of apoptosis in human HCC827 cells assessed as necrotic cells at 500 nM after 48 hrs by Annexin V-FITC/PI staining based flow cytometry (reference value: 1.41%); assay type: functional
[18] = test system: Mus musculus; assay: In vivo inhibition of EGFR phosphorylation in tumor of BALB/C nude mouse xenografted with human PC9 cells at 15 to 30 mg/kg, ip qd administered for 19 days by immunoblot method; assay type: functional, organism-based
[19] = test system: NCI-H3255; assay: Induction of apoptosis in human H3255 cells assessed as early apoptotic cells at 250 nM after 48 hrs by Annexin V-FITC/PI staining based flow cytometry (reference value: 3.22%); assay type: functional
[20] = test system: PC-9; assay: Antitumor activity against human PC9 cells xenografted in BALB/C nude mouse assessed as decrease in tumor weight at 15 to 30 mg/kg, ip qd administered for 19 days measured for 23 days; assay type: functional, organism-based
Outline: (§3)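 Six-week-old BALB/C-nu mice given 2×10^6 PC-9 cells subcutaneously in the right flank. At tumour size ~0.2-0.4 cm³, randomised, 5 mice/group. Dosed ip daily for 19 days at 15 or 30 mg/kg, vehicle DMSO:Span-80:ddH₂O = 2:1:50; vehicle-treated control group. Tumour volume = (W²×L)/2. Tumours weighed.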

[21] = Cmax in Sprague-Dawley rat at 30 mg/kg, po by UPLC-MS/MS analysis; assay type: ADME, organism-based; parameters: dose 30 mg/kg, route oral; settings: in vivo
Outline: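 Four female and four male Sprague-Dawley rats, 200-220 g, fasted 12 h, then given a single oral dose of 30 mg/kg as a 0.5% CMC-Na suspension. Blood sampled at 0.083, 0.25, 0.5, 1, 2, 4, 8 and 24 h, plasma separated by centrifugation at 4000 r/min for 10 min, and analysed by UPLC–MS/MS. Parameters reported as mean ± SD, n=6.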

[22] = test system: Mus musculus; assay: In vivo inhibition of AKT phosphorylation in tumor of BALB/C nude mouse xenografted with human PC9 cells at 15 to 30 mg/kg, ip qd administered for 19 days by immunohistochemical analysis; assay type: functional, organism-based
[23] = test system: NCI-H3255; assay: Induction of apoptosis in human H3255 cells assessed as late apoptotic cells at 250 nM after 48 hrs by Annexin V-FITC/PI staining based flow cytometry (reference value: 1.77%); assay type: functional
[24] = test system: NCI-H3255; assay: Induction of apoptosis in human H3255 cells assessed as late apoptotic cells at 1000 nM after 48 hrs by Annexin V-FITC/PI staining based flow cytometry (reference value: 1.77%); assay type: functional
[25] = test system: NCI-H1975; assay: Induction of apoptosis in human NCI-H1975 cells assessed as late apoptotic cells at 500 nM after 48 hrs by Annexin V-FITC/PI staining based flow cytometry (reference value: 1.91%); assay type: functional
[26] = target: T1, Epidermal growth factor receptor; assay: Inhibition of EGFR in human H1975 cells assessed as decrease in EGF-induced ERK1/2 phosphorylation by Western blot method; assay type: cell-based; outline: as §2
[27] = test system: PC-9; assay: Antitumor activity against human PC9 cells xenografted in BALB/C nude mouse assessed as decrease in tumor volume at 15 to 30 mg/kg, ip qd administered for 19 days measured for 23 days; assay type: functional, organism-based; outline: as §3

Structure (SMILES)	inhibition [1] [%]	pIC50 [2]	pIC50 [3]	pIC50 [4]	pIC50 [5]	pIC50 [6]	pIC50 [7]	further results
O=C(O)CCCC(=O)Nc1cc(Nc2cccc(Cl)c2)ncn1	-8.8	< 4.52	5.70	5.40	4.74			
COc1cccc(Nc2cc(NC(=O)CCCC(=O)O)ncn2)c1	-5.5					7.92	7.43	
COc1cccc(Nc2cc(Nc3cc(OC)ccc3OC)ncn2)c1	-9.3	6.13	6.35	5.94	4.67			Activity [8]: 22.6%; Activity [9]: 27.8%; Activity [10]: 12.6%; inhibition [11]: Active; Activity [12]: Dose-dependent effect; Activity [13]: 13.5%; inhibition [14]: Dose-dependent effect; Activity [15]: 12.4%; inhibition [16]: Dose-dependent effect; Activity [17]: 9.2%; inhibition [18]: Active; Activity [19]: 13.3%; Activity [20]: Active; Cmax [21]: 1060 ng/mL; inhibition [22]: Active; Activity [23]: 3.24%; Activity [24]: 10.6%; Activity [25]: 15.5%; inhibition [26]: Dose-dependent effect; Activity [27]: Active
O=C(O)CCCC(=O)Nc1cc(N2CCOCC2)ncn1		6.11	6.25	5.81	4.75	7.96	7.28	
CCOC(=O)c1ccc(Nc2cc(NC(=O)CCCC(=O)O)ncn2)cc1	-5.3					7.68	7.32	
COc1ccc(Nc2cc(NC(=O)c3ccccc3)ncn2)cc1	2.8	5.02	6.18	5.27	4.73	7.59	7.09	
